According to ChEMBL document CHEMBL1944585, “Design, synthesis, and evaluation of thiol-activated sources of sulfur dioxide (SO₂) as antimycobacterial agents” (J Med Chem, 2012):
Converted amounts (≈) assume the structure as drawn. The source made the active and inactive calls. No cut-off for these calls is given here.

Columns and labels:
[1] = Prodrug activation of compound assessed as sulphur dioxide formation at 100 uM after 4 hrs in phosphate buffer at pH 7.4 by pararosaniline-based colorimetric assay in presence of cysteine; details: pH 7.4, 4 h
[2] = Prodrug activation of compound assessed as sulphur dioxide formation at 100 uM after 30 mins in phosphate buffer at pH 7.4 by pararosaniline-based colorimetric assay in presence of cysteine; details: pH 7.4, 0.5 h
In short: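 Sulfite detection: 900 μL p-rosaniline dye plus 50 μL saturated HgCl2 plus 50 μL sample, kept in the dark 15 min until violet colour developed, then absorbance read.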

[3] = system: Mycobacterium tuberculosis; assay: Antimycobacterial activity against Mycobacterium tuberculosis H37Rv by ten-fold serial dilution method; type: functional
In short: (§1)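 Agar dilution: ten-fold serial dilutions incorporated into Middlebrook 7H11 agar with OADC. Inoculum from fresh 7H11 slants, adjusted to 1 mg mL−1 wet weight in 0.05% Tween 80 saline, diluted 10−2 (approx. 10^7 cfu mL−1); 5 μL spotted per tube. 37 °C, read at 28 days. MIC = lowest concentration giving complete growth inhibition.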

[4] = system: Mycobacterium tuberculosis; assay: Antimycobacterial activity against Mycobacterium tuberculosis H37Rv assessed as growth inhibition at 2 ug/ml by ten-fold serial dilution method in presence of cysteine; type: functional, organism-based
In short: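 Test material was a cysteine mixture in pH 7.4 buffer, taken about 2 h after mixing and tested at 2 μg mL−1. Run on 7H11-OADC agar against H37Rv: inoculum approx. 10^7 cfu mL−1, 5 μL spotted, 37 °C, read at 28 days for complete growth inhibition.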

[5] = Selectivity index, ratio of IC50 for HEK293 cells to MIC for Mycobacterium tuberculosis H37Rv; type: functional
HEK293 = assay: Cytotoxicity against human HEK293 cells after 72 hrs by XTT assay; type: cell-based; details: HEK293, 72 h
[6] = system: Mycobacterium tuberculosis; assay: Antimycobacterial activity against Mycobacterium tuberculosis H37Rv assessed as growth inhibition at 100 ug/ml by ten-fold serial dilution method; type: functional, organism-based; in short: as §1

| SMILES | Drug degradation [1] | Drug degradation [2] | MIC [3] | MIC99 [3] | growth inhibition (GI) [4] | Selectivity Index [5] | IC50 (HEK293) | growth inhibition (GI) [6] |
| --- | --- | --- | --- | --- | --- | --- | --- | --- |
| CS(=O)(=O)NCc1ccccc1 | Not Active | 0 µM | > 100 µM | > 50 µg/mL |  |  |  |  |
| O=[N+]([O-])c1ccc(S(=O)(=O)N2CCCCC2)c([N+](=O)[O-])c1 |  | 91 µM | 2.5 µM (≈ 0.788 µg/mL) | 0.78 µg/mL (≈ 2.47 µM) |  |  |  |  |
| O=[N+]([O-])c1ccc(S(=O)(=O)Nc2ccccc2)c([N+](=O)[O-])c1 |  | 55 µM | 9.7 µM (≈ 3.14 µg/mL) | 3.13 µg/mL (≈ 9.68 µM) |  |  |  |  |
| NNC(=O)c1ccncc1 [ISONIAZID] |  |  | 0.37 µM (≈ 0.0507 µg/mL) | 0.05 µg/mL (≈ 0.365 µM) |  |  |  |  |
| O=[N+]([O-])c1ccc(S(=O)(=O)Nc2cccc(F)c2)c([N+](=O)[O-])c1 |  | 24 µM | 73 µM (≈ 24.9 µg/mL) | 25 µg/mL (≈ 73.3 µM) |  |  |  |  |
| CN(Cc1ccccc1)S(=O)(=O)c1ccc([N+](=O)[O-])cc1[N+](=O)[O-] |  | 100 µM | 1.1 µM (≈ 0.386 µg/mL) | 0.4 µg/mL (≈ 1.14 µM) |  |  |  |  |
| CN1CCN(S(=O)(=O)c2ccc([N+](=O)[O-])cc2[N+](=O)[O-])CC1 |  | 88 µM | 38 µM (≈ 12.6 µg/mL) | 12.5 µg/mL (≈ 37.8 µM) |  |  |  |  |
| O=[N+]([O-])c1ccc(Cl)c([N+](=O)[O-])c1 [DINITROCHLOROBENZENE] |  | 0 µM | 30.8 µM (≈ 6.24 µg/mL) | 6.25 µg/mL (≈ 30.9 µM) |  |  |  |  |
| O=[N+]([O-])c1ccc(NCc2ccccc2)c([N+](=O)[O-])c1 |  | 0 µM | > 250 µM | > 100 µg/mL |  |  |  |  |
| CCCN(Cc1ccccc1)S(=O)(=O)c1ccc([N+](=O)[O-])cc1[N+](=O)[O-] |  | 88 µM | 8.25 µM (≈ 3.13 µg/mL) | 3.13 µg/mL (≈ 8.25 µM) |  |  |  |  |
| COC(=O)C(C)NS(=O)(=O)c1ccc([N+](=O)[O-])cc1[N+](=O)[O-] (stereo unspecified) |  | 93 µM | 18.7 µM (≈ 6.23 µg/mL) | 6.25 µg/mL (≈ 18.8 µM) |  |  |  |  |
| O=[N+]([O-])c1ccc(S(=O)(=O)NCc2ccccc2)c([N+](=O)[O-])c1 |  | 100 µM | 0.15 µM (≈ 0.0506 µg/mL) | 0.05 µg/mL (≈ 0.148 µM) | inactive | 47 | 7 µM |  |
| COC(=O)C1CCCN1S(=O)(=O)c1ccc([N+](=O)[O-])cc1[N+](=O)[O-] (stereo unspecified) |  | 83 µM | 35 µM (≈ 12.6 µg/mL) | 12.5 µg/mL (≈ 34.8 µM) |  |  |  |  |
| O=[N+]([O-])c1ccccc1S(=O)(=O)NCc1ccccc1 | Not Active | 0 µM | > 100 µM | > 50 µg/mL |  |  |  |  |
| CNCc1ccccc1 [N-BENZYLMETHYLAMINE] |  |  | > 250 µM | > 100 µg/mL |  |  |  | inactive |
| NCc1ccccc1 [BENZYLAMINE] |  |  | > 250 µM | > 100 µg/mL |  |  |  |  |
| O=S(=O)(NCc1ccccc1)c1ccccc1 | Not Active | 0 µM | > 100 µM | > 50 µg/mL |  |  |  |  |
| O=S([O-])[O-].[Na+].[Na+] |  |  |  |  |  |  |  | inactive |
| O=[N+]([O-])c1ccc(S(=O)(=O)NCc2ccccc2)cc1 | Not Active | 0 µM | > 100 µM | > 50 µg/mL |  |  |  |  |
| O=[N+]([O-])c1ccc(S(=O)(=O)N2CCOCC2)c([N+](=O)[O-])c1 |  | 96 µM | 19.6 µM (≈ 6.22 µg/mL) | 6.25 µg/mL (≈ 19.7 µM) |  |  |  |  |
| COc1ccc(NS(=O)(=O)c2ccc([N+](=O)[O-])cc2[N+](=O)[O-])cc1 |  | 79.5 µM | 4.4 µM (≈ 1.55 µg/mL) | 1.56 µg/mL (≈ 4.42 µM) |  |  |  |  |
